Our source for the Activity, MIC and IC50 values is ChEMBL document CHEMBL1148429, “Penicillin-derived inhibitors that simultaneously target both metallo- and serine-beta-lactamases” (Bioorg Med Chem Lett, 2004).

≈ marks a conversion by molar mass, not a printed value. Some results are limits rather than exact numbers.

The test system of test [1] is Pseudomonas aeruginosa. In words: Synergistic activity against VIM-7 beta lactamase produced by Pseudomonas aeruginosa in presence of Piperacillin; R = Resistant.
The nature of test [2]: Synergistic activity against SPM-1 beta lactamase produced by Pseudomonas aeruginosa in presence of Piperacillin and DVRII183.
Test [3] can be described thus: Synergistic activity against VIM-1 beta lactamase produced by Pseudomonas aeruginosa in presence of Piperacillin.
Test [4] has as its system Pseudomonas aeruginosa. In words: Synergistic activity against VIM-7 beta lactamase produced by Pseudomonas aeruginosa in presence of Piperacillin and compound 48; R = Resistant.
In test [5] the test system is Pseudomonas aeruginosa. In words: Synergistic activity against VIM-7 beta lactamase produced by Pseudomonas aeruginosa in presence of Piperacillin and Tazobactam; R = Resistant.
Test [6] concerns Pseudomonas aeruginosa. Nature of the test: Synergistic activity against VIM-1 beta lactamase produced by Pseudomonas aeruginosa in presence of Piperacillin; R = Resistant.
Test [7] concerns the target T1, Metallo-beta-lactamase type 2 (Bacillus cereus, UniProt P14488).
T1 sequence (P14488 whole entry): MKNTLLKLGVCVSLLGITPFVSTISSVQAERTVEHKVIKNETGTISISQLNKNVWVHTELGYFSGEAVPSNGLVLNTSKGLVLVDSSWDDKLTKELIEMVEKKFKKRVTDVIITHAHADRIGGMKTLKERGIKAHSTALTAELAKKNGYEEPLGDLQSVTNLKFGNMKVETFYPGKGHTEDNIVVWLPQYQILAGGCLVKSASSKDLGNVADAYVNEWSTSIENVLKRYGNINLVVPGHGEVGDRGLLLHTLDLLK
Nature of the test: Inhibition of class B (BCII) metallo-beta-lactamase representative enzyme. In a few lines: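 BCII metallo-β-lactamase assay: inhibitor and enzyme incubated together for 4 min in 970 µL, then concentrated nitrocefin added to 1 mL final volume. IC50 determined from nitrocefin hydrolysis.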

Test [8] can be described thus: Synergistic activity against VIM-1 beta lactamase produced by Escherichia coli in presence of Piperacillin and Tazobactam. Format: functional, plasmodium aeruginosa. The conditions noted are these: Pseudomonas aeruginosa. The essentials: (§1)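 Synergy with piperacillin against metallo-β-lactamase-producing strains (IMP-1; SPM-1, VIM-1 or VIM-7 carriers). The initial screen used […] at a 1:1 antibiotic:inhibitor ratio. Inhibitor was tested with tazobactam or DVR-II-183 added as a serine β-lactamase inhibitor, or without one.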

Test [9] is described as follows: Synergistic activity against VIM-1 beta lactamase produced by Pseudomonas aeruginosa in presence of Piperacillin and DVRII183.
Test [10] relates to Escherichia coli. In words: Synergic activity against IMP-1 beta lactamase produced by Escherichia coli in presence of Piperacillin and Tazobactam; S = susceptible. It is filed as functional. In a few lines:
as §1

Test [11] deals with Escherichia coli. Nature of the test: Synergic activity against IMP-1 beta lactamase producing Escherichia coli in presence of Piperacillin and compound 48; S = susceptible. Format: functional. In a few lines: as §1
Test [12] in a line: Synergistic activity against VIM-7 beta lactamase produced by Escherichia coli in presence of Piperacillin. It is filed as functional, plasmodium aeruginosa. The conditions noted are these: Pseudomonas aeruginosa.
In a further test the target is Beta-lactamase L1 (Stenotrophomonas maltophilia, UniProt P52700). In words: Beta-Lactamase Inhibition of metallo-beta-lactamase representative class B (L1) enzyme. In a few lines: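 For the metallo enzyme, inhibitor and enzyme were preincubated for 4 min. Concentrated nitrocefin was then added to give the final assay volume, and IC50 was determined.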
Sequence of Beta-lactamase L1 (P52700 whole entry): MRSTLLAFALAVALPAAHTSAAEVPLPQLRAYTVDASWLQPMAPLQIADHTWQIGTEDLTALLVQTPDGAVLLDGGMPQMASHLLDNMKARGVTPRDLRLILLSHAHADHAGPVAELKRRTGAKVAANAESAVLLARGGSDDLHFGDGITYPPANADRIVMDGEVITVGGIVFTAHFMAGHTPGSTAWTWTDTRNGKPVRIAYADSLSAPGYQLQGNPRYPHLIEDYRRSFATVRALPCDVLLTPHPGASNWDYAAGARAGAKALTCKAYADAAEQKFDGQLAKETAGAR
Test [13] is described as follows: Synergic activity against IMP-1 beta lactamase produced by Escherichia coli in presence of Piperacillin and DVRII183. Format: functional. The essentials:
as §1

A short description of test [14]: Synergistic activity against VIM-7 beta lactamase produced by Escherichia coli in presence of Piperacillin and DVRII183. Format: functional, plasmodium aeruginosa. Conditions: Pseudomonas aeruginosa. In a few lines:
as §1

Test [15] can be described thus: Synergic activity against IMP-1 beta lactamase produced by Escherichia coli in presence of Piperacillin. Format: functional. In a few lines:
as §1

In test [16] the test system is Pseudomonas aeruginosa. In words: Synergistic activity against SPM-1 beta lactamase produced by Pseudomonas aeruginosa in presence of Piperacillin; S = susceptible.
The nature of test [17]: Synergic activity against IMP-1 beta lactamase produced by Escherichia coli in presence of Piperacillin and Tazobactam. Format: functional. In a few lines: as §1
Test [18] in a line: Synergistic activity against SPM-1 beta lactamase produced by Pseudomonas aeruginosa in presence of Piperacillin and Tazobactam.
The subject of test [19] is Escherichia coli. In words: Synergic activity against IMP-1 beta lactamase produced by Escherichia coli in presence of Piperacillin; S = susceptible. Format: functional. The essentials:
as §1

Test [20] has as its target Beta-lactamase TEM (Escherichia coli) (UniProt P62593). Nature of the test: Beta-Lactamase inhibitory activity against representative class A (TEM-1) serine enzyme from Escherichia coli ATCC 35218 in presence of Piperacillin. In a few lines:
(§2)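 MIC of piperacillin against β-lactamase-producing strains, with the piperacillin concentration varied and the inhibitor held constant at […].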

In test [21] the test system is Pseudomonas aeruginosa. Nature of the test: Synergistic activity against SPM-1 beta lactamase produced by Pseudomonas aeruginosa in presence of Piperacillin and compound 48; S = susceptible.
Test [22] has as its system Pseudomonas aeruginosa. Nature of the test: Synergistic activity against SPM-1 beta lactamase produced by Pseudomonas aeruginosa in presence of Piperacillin and Tazobactam; S = susceptible.
Test [23] in a line: Synergistic activity against VIM-7 beta lactamase produced by Escherichia coli in presence of Piperacillin and Tazobactam. Conditions: Pseudomonas aeruginosa. Format: functional, plasmodium aeruginosa. The essentials:
as §1

The subject of test [24] is Staphylococcus aureus. Nature of the test: Antibacterial activity was determined against the Staphylococcus aureus ATCC 29213 in presence of Piperacillin. Format: functional. In a few lines:
as §2

Test [25] deals with Beta-lactamase (Escherichia coli K-12) (UniProt P00811).
Sequence of Beta-lactamase (Escherichia coli K-12) (P00811 whole entry): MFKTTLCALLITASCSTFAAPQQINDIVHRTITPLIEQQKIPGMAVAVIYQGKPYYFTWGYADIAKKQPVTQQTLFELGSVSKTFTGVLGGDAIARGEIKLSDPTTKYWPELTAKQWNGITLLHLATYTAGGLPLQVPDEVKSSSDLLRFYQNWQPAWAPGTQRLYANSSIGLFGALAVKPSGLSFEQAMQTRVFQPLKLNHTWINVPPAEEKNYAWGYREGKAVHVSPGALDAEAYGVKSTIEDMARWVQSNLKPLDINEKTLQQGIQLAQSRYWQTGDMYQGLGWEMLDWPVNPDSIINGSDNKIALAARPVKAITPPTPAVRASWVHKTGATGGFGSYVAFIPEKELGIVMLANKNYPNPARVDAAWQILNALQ
Test [26] has as its system Pseudomonas aeruginosa. In words: Synergistic activity against VIM-1 beta lactamase produced by Pseudomonas aeruginosa in presence of Piperacillin and compound 48; S = susceptible.
Test [27] in a line: Synergistic activity against SPM-1 beta lactamase produced by Pseudomonas aeruginosa in presence of Piperacillin.
Test [28] concerns Pseudomonas aeruginosa. In words: Synergistic activity against VIM-1 beta lactamase produced by Pseudomonas aeruginosa in presence of Piperacillin and Tazobactam; R = Resistant.
In test [29] the test system is Staphylococcus aureus. Nature of the test: Antibacterial activity was determined against the Staphylococcus aureus ATCC 29213. It is filed as functional.
Test [30] in a line: Synergistic activity of compound was determined against VIM-7 beta lactamase produced by Pseudomonas aeruginosa.
Test [31] in a line: Synergistic activity of compound was determined against SPM-1 beta lactamase produced by Pseudomonas aeruginosa.
Test [32] concerns the target Beta-lactamase TEM (Escherichia coli) (UniProt P62593). In words: Beta-Lactamase inhibitory activity against represent active class A (TEM-1) serine enzyme from Escherichia coli ATCC 35218.
Test [33] is described as follows: Synergistic activity of compound was determined against […]. Conditions: Pseudomonas aeruginosa. Format: functional, plasmodium aeruginosa. The essentials:
as §1

The nature of test [34]: Synergic activity of compound was determined against IMP-1 beta lactamase produced by Escherichia coli. Format: functional. In a few lines:
as §1

Sequence of Beta-lactamase TEM (Escherichia coli) (P62593 whole entry): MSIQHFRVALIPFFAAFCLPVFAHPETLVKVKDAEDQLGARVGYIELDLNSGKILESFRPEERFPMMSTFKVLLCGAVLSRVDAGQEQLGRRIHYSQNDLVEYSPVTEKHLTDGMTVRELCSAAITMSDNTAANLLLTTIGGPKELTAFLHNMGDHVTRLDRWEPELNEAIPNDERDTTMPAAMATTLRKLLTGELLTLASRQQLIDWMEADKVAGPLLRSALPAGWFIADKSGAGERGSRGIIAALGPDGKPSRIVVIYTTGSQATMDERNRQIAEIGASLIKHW

The term IC50 denotes the concentration needed to halve the response being measured. Lower therefore signals inhibition by little substance. Take `CC1(C)[C@H](C(=O)O)N2C(=O)[C@@H](CS)[C@H]2S1(=O)=O`: the Activity entry was “Resistant” in the test with Pseudomonas aeruginosa [1]; “Resistant” with Pseudomonas aeruginosa [4]; “Resistant” with Pseudomonas aeruginosa [5]; “Resistant” with Pseudomonas aeruginosa [6]; “Susceptible” in the test on Escherichia coli [10]; “Susceptible” in the test with Escherichia coli [11]. In addition, the Activity result is “Susceptible” with Pseudomonas aeruginosa [16]; “Susceptible” in the test on Escherichia coli [19]; “Susceptible” in the test on Pseudomonas aeruginosa [21]; “Susceptible” in the test with Pseudomonas aeruginosa [22]; “Susceptible” in the test on Pseudomonas aeruginosa [26]; “Resistant” in the test with Pseudomonas aeruginosa [28]. The MIC in [2] is 64 µg/mL; in test [3], over 128 µg/mL; in test [8] it was over 128 µg/mL; in test [9], 128 µg/mL; in [12], over 128 µg/mL; in [13], 8 µg/mL. Moreover, the MIC in test [14] is over 128 µg/mL; in [15], 8 µg/mL; in [17], 8 µg/mL; in [18], 64 µg/mL; in [20], 8 µg/mL; in test [23], over 128 µg/mL. The MIC with Staphylococcus aureus [24] amounted to 2 µg/mL; in [25], 0.25 µg/mL (≈ 0.895 µM); in test [27], 64 µg/mL. Moreover, the results for the IC50 (in test [7]; at Beta-lactamase L1) were 1.4 µM and 0.1 µM, respectively.
Regarding `CCN1CCN(C(=O)N[C@@H](C(=O)N[C@@H]2C(=O)N3[C@@H]2SC(C)(C)[C@@H]3C(=O)O)c2ccccc2)C(=O)C1=O` [PIPERACILLIN], the MIC with Staphylococcus aureus [29] is 8 µg/mL (≈ 15.5 µM); in test [30], over 128 µg/mL; in test [31] it was over 128 µg/mL; in test [32] it was over 128 µg/mL; in test [33], over 128 µg/mL; in [34], over 128 µg/mL.
